This data set is described as follows: Toxicity liver stage against HepG2, at 10uM. The format is cell-based. More on the design: test concentration 10 uM, cell line HepG2-A16-CD81EGFP. The note with it: human, HepG2-A16-CD81EGFP cells; read-out: INHIBITION
Put shortly:
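Uninfected HepG2-A16-CD81EGFP cells, 3 × 10^3 per well, 1536-well, plated on prespotted compound at 10 μM final, parasite-free screening media added to match infected plates; puromycin 10 μM positive, DMSO 0.5% negative; run in parallel with 48 h PbLuc assay at 37 °C, 5% CO2; viability by CellTiter-Glo luminescence, normalized to controls.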
As for `O=C(c1cnn[nH]1)N(CCCO)Cc1cccnc1`, the cytotoxicity at 10 µM was -2.48%.

As for `Cn1cc(CCN2CCOC(CNc3cccnn3)C2)cn1` (configuration not stated), the cytotoxicity at 10 µM worked out at 2.11%.

In the case of `NC(=O)NCC(=O)N1C[C@@H]2CC[C@H]1CN(Cc1cscn1)C2`, the cytotoxicity at 10 µM was 8.86%.

For the compound `CC(C)(C)SCCN1CC(=O)N2CC[C@@H](O)C[C@H]2C1=O`, the cytotoxicity at 10 µM worked out at 4.01%.

Consider `Cc1ccc(C)c(C(=O)Nc2ccc(OC3CCN(C)CC3)cc2)c1`, for which the cytotoxicity at 10 µM was found to be 8.97%.

With `OCCNc1cc(-c2ccncc2)ncn1`, the cytotoxicity at 10 µM is -7.88%.

`O=C(COc1ccccc1)NCCNC(=O)c1scnc1Cl`: the cytotoxicity at 10 µM was -4.83%.

Regarding `Cc1noc(C)c1CN1CCO[C@H]2[C@H](Oc3ccccn3)CC[C@@H]21`, the cytotoxicity at 10 µM is -6.69%.

Take `O=c1n(CCSCc2ccccc2Br)nc2ccccn12`: the cytotoxicity at 10 µM is -3.95%.

In the case of `Cc1cc(C)n(CC2CCCN2C(=O)c2cc[nH]n2)n1` (configuration not stated), the cytotoxicity at 10 µM is -3.8%.

As for `CCc1cc(-c2nccn2-c2ccccc2CN2CCOCC2)on1`, the cytotoxicity at 10 µM is -7.91%.

In the case of `Cc1n[nH]cc1CNC1CCN(c2ccccc2)CC1`, the cytotoxicity at 10 µM is -52.2%.

Consider `Cc1cnccc1CN1CC[C@H](Oc2cccc(F)c2)[C@@](C)(O)C1`, for which the cytotoxicity at 10 µM is -5.55%.

Take `CCc1nccn1C1CCCN(C(=O)c2cccc3c2OCO3)C1` (configuration not stated): the cytotoxicity at 10 µM was -8.87%.

Take `O=c1[nH]cccc1-c1nccc(C2(c3ccccc3Cl)CCNCC2)n1`: the cytotoxicity at 10 µM is -6.27%.

As for `COc1ccc(CN2C[C@@H]3OCCN(CCN4CCCC4)[C@@H]3C2)cc1`, the cytotoxicity at 10 µM is -82.4%.

On to `COCCn1ccnc1CN1CCc2[nH]cnc2C1c1cnn(C)c1C` (configuration not stated), for which the cytotoxicity at 10 µM was -2.77%.

For the compound `Cc1c(C(=O)NC2(C#N)CCCC2)nnn1-c1ccccc1Cl`, the cytotoxicity at 10 µM is -6.75%.

`Cc1nc2cc(OCc3nc(C(=O)NC(C)(CO)CO)co3)ccc2s1`: the cytotoxicity at 10 µM came to 47.6%.

As for `Cc1ccc(F)c(S(=O)(=O)NCCc2nnc[nH]2)c1`, the cytotoxicity at 10 µM came out at 3.16%.

Take `Cc1noc([C@H]2C[C@H]3OCC[C@H]3N(S(=O)(=O)C3CC3)C2)n1`: the cytotoxicity at 10 µM is -10.5%.

For `Cc1ncc2c(n1)CN(Cc1nc(C)c(C)o1)CC2`, the cytotoxicity at 10 µM was -4.32%.

Consider `c1nc(CCC2CCCN2)cc(N2CCCCCC2)n1` (configuration not stated), for which the cytotoxicity at 10 µM was -20.6%.

As for `Cc1noc(C)c1CCC(=O)N1CCCCC1CNS(C)(=O)=O` (configuration not stated), the cytotoxicity at 10 µM came to 8.71%.

On to `Cn1cc(CNc2ncnc3c2CCN(Cc2ccsc2)CC3)cn1`, for which the cytotoxicity at 10 µM is 15.5%.

Regarding `Cc1nc(CN2C(=O)C[C@@H]3[C@@H]2CCN3C(=O)C2CCOCC2)cs1`, the cytotoxicity at 10 µM is -10.8%.

With `COc1ccc(CNC(Cn2cncn2)c2ccccc2)cc1C` (configuration not stated), the cytotoxicity at 10 µM is -4.33%.

As to `Cc1nn2cccnc2c1C(=O)NCc1ccccc1OCC1CC1`, the cytotoxicity at 10 µM was -48.4%.

As for `O=C(O)[C@@H]1CN(Cc2cnc(C3CCCCC3)nc2)C[C@H]1C1CC1`, the cytotoxicity at 10 µM is -10%.

As to `Cc1cn2c(n1)C(CNCC1=Cc3cc(Cl)ccc3OC1)CCC2` (configuration not stated), the cytotoxicity at 10 µM was found to be 33.3%.

As to `CCn1cc(NC(=O)C2CCN(CC(=O)NC(C)(C)CC)CC2)cn1`, the cytotoxicity at 10 µM was -1.01%.

Take `O=C(NCC(O)c1ccc(F)cc1F)c1ccccc1` (configuration not stated): the cytotoxicity at 10 µM stood at 4.15%.

For `CN(C)C(=O)Cn1cc(C#N)c(=O)c2cc(Br)ccc21`, the cytotoxicity at 10 µM was 15.7%.

For the compound `CC(C)NC(=O)N1CCOC2(CCCNC2)C1` (configuration not stated), the cytotoxicity at 10 µM stood at 4.76%.

For `Cc1n[nH]c(C)c1CCC(=O)N1CCc2c(nc[nH]c2=O)C1`, the cytotoxicity at 10 µM is -5%.

With `CC(=O)N1CCCC(Cc2cnc(-n3ccnc3)cn2)C1` (configuration not stated), the cytotoxicity at 10 µM is -21.7%.

Consider `CC(c1ccc(F)cc1)N1CCN(Cc2ccc(C#N)cc2)CC1` (configuration not stated), for which the cytotoxicity at 10 µM is -6.17%.

Take `CC(C(=O)NC(N)=O)N(C)CCCc1cc(-c2ccccc2)no1` (configuration not stated): the cytotoxicity at 10 µM was -8.63%.

Turning to `Cc1ccc(Oc2ncccc2CNC2CCCCC2)cn1`, the cytotoxicity at 10 µM was -8.59%.

As for `CCn1nc2c(cc1=O)CN(Cc1nc(-c3ccoc3)no1)CC2`, the cytotoxicity at 10 µM came to 4.9%.

In the case of `COCCN1C[C@H]2CN(C(=O)C3CC3)CCN2C1=O`, the cytotoxicity at 10 µM is 7.37%.

As to `CN(C)[C@H]1CCCCN(C(=O)c2cccc(N3CCS(=O)(=O)CC3)c2)C1`, the cytotoxicity at 10 µM was determined as 2.45%.

With `Cc1cc(C)nc(CCNc2nccc(CCC(F)(F)F)n2)n1`, the cytotoxicity at 10 µM is -114%.

For the compound `CNc1ncccc1C(=O)N1CCN(C)C2(CCN(C)CC2)C1`, the cytotoxicity at 10 µM was 7.16%.

Regarding `CCN1C(=O)CCC12CCCN(Cc1nccs1)C2` (configuration not stated), the cytotoxicity at 10 µM is -73.5%.

Consider `COCCN(C(=O)c1ccoc1C)c1ccc(C#N)cc1`, for which the cytotoxicity at 10 µM is -4.9%.

As to `CCOC1CCN(C(=O)c2cnn(-c3ccccc3Cl)c2)CC1`, the cytotoxicity at 10 µM was -9.78%.

In the case of `Cc1cc(C(=O)NCc2cccn2C)nn1C`, the cytotoxicity at 10 µM stood at 1.21%.

Consider `Cc1cnc(C(=O)N2CC[C@H]3C[C@@H](c4nc(C)cs4)O[C@@H]3C2)cn1`, for which the cytotoxicity at 10 µM was 9.32%.

As for `O=C(O)c1ccc(CC2CCN(S(=O)(=O)N3CCOCC3)C2)cc1` (configuration not stated), the cytotoxicity at 10 µM was 1.62%.

Regarding `c1cc(CN2CCO[C@@H]3CNC[C@@H]32)cs1`, the cytotoxicity at 10 µM was 9.22%.

Turning to `CCC1CN(C(=O)c2ccccc2C#N)CCN1C(C)C` (configuration not stated), the cytotoxicity at 10 µM was -0.772%.

With `CCN1Cc2ccccc2CC2(CCN(C)CC2)C1=O`, the cytotoxicity at 10 µM turned out to be 14.3%.

As for `CN1CC(C(=O)NCc2cccnc2OCc2ccccc2)CC1=O` (configuration not stated), the cytotoxicity at 10 µM turned out to be 4.44%.

As for `Cc1cccc(CNC(=O)CC2CCN(C(=O)C(C)C)CC2)n1`, the cytotoxicity at 10 µM came to 7.45%.

For the compound `CN(C)S(=O)(=O)N1CCC(c2n[nH]cc2-c2ccnc(N)c2)C1` (configuration not stated), the cytotoxicity at 10 µM stood at 8.81%.

`O=C(NCc1cnn2cccnc12)C1CC(=O)N(Cc2cccnc2)C1` (configuration not stated): the cytotoxicity at 10 µM is 8.21%.

Take `CC(C)C(NCc1ccc(Cn2cncn2)cc1)c1ccc(F)cn1` (configuration not stated): the cytotoxicity at 10 µM was -0.593%.

In the case of `CCCC(NC(=O)c1ccc(C)cc1C)c1nnn[nH]1` (configuration not stated), the cytotoxicity at 10 µM was -3.82%.

Consider `O=C(NCc1nncn1C1CCCCC1)C1COc2ccccc2C1` (configuration not stated), for which the cytotoxicity at 10 µM was 3.16%.

Take `Cc1ccc(C)c2c(C)c(C(=O)NCCCn3ccnn3)[nH]c12`: the cytotoxicity at 10 µM was -0.84%.

Take `CC(C)CN1CCO[C@H]2CCN(c3cnccn3)CC[C@@H]21`: the cytotoxicity at 10 µM is 2.31%.

With `Cn1c(=O)n(C)c2nc(Cl)c(CC(=O)c3ccccc3)n2c1=O`, the cytotoxicity at 10 µM was -13.9%.

Take `Cc1ccc(-c2csc(N)c2C#N)c(C)c1`: the cytotoxicity at 10 µM turned out to be 10.5%.

Take `CCn1cnnc1CNC(=O)N1CCC(CN2CCOCC2)CC1`: the cytotoxicity at 10 µM is -7%.

With `O=c1[nH]nc2c(S(=O)(=O)N3CCCC3)cccn12`, the cytotoxicity at 10 µM was -4.52%.

Consider `COc1cc(NCCNC(=O)c2cc[nH]c2C)cc(OC)c1`, for which the cytotoxicity at 10 µM is -4.33%.

In the case of `Cc1cnn(C2CN(Cc3noc(C)n3)C2)c1`, the cytotoxicity at 10 µM was determined as 40.3%.

Turning to `CN(Cc1cc2ccccc2o1)S(C)(=O)=O`, the cytotoxicity at 10 µM was 1.66%.

As to `Cc1nn(C)c2c(NCCCn3cccn3)nc(C3CC3)nc12`, the cytotoxicity at 10 µM came to 12.9%.

Take `Cn1nc2c(cc1=O)CN(CC(=O)Nc1cc(C(C)(C)C)no1)CC2`: the cytotoxicity at 10 µM is -4.1%.

In the case of `O=C(Nc1ccccc1)C1CN(Cc2ccco2)CC12CCOCC2` (configuration not stated), the cytotoxicity at 10 µM is -3.2%.

The values are drawn from ChEMBL document CHEMBL4513216, “Probing the Open Global Health Chemical Diversity Library for Multistage-Active Starting Points for Next-Generation Antimalarials” (ACS Infect Dis, 2020).
